Screening data: PubChem, several laboratories
Sampled rows, rich in hits. Any-hit rate of the full collection: about 12%.
Lmaj promast = Leishmania major promastigote growth inhibition. Leishmania major promastigotes, resazurin fluorescence viability. inhibition, % at 10 µM. 200,000 tested, 9% active. AID 1063; in the data active = inhibition above about 50%;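 note: promastigotes grown with compound for 44 hours at 28 °C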
Diaph inh CS = inhibits diaphorase or chemically oxidizes, flagging diaphorase assay artifacts; AID 1217; 190,000 tested, 0.69% active; diaphorase resazurin-to-resorufin fluorescence, NADH, 16 min; bacterial (C. kluyveri) enzyme, not human; inhibition, % at 20 µM;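 active = primary screen inhibition at 20 µM above a set limit, cut at about 50% in these data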
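controls = No-NADH positive control and DMSO neutral control | system = Clostridium kluyveri diaphorase enzyme | timing = reaction incubation of 16 min at room temperature | signal = resorufin fluorescence 544/590 nm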
KCC2 mod = KCC2 (human) Cl- transport modulation. KCC2 cells, thallium flux FluoZin-2 fluorescence. B-score of Tl+ flux slope (higher = more flux/activation; lower = inhibition) at 10 µM. 190,000 tested, 2.2% active;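 active = thallium flux slope and its plate-corrected score both differing from the plate sample mean at a set confidence after two filtering rounds, in either direction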;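 note: slope of fluorescence scaled to starting intensity during 10 to 20 s after thallium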
WT yeast gro inh = growth inhibition of WT yeast, mitochondrial fusion screen | inhibition, % at 10 µM | mitochondrial fusion phenotypic screen, WT strain | AID 1362 | 190,000 tested, 2.1% active; in the data active = inhibition above about 58%; tested in S. cerevisiae
ROMK mod = modulators of human ROMK potassium channel; P48048; Tet-inducible ROMK, thallium flux fluorescence; actives lie on both sides; B-score at 10 µM; 130,000 tested, 2% active; AID 1918;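 active = signal ratio slope over the read window, or its plate-corrected B-score, at least 3 SD from the plate mean, either direction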;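 note: B-score of the F/F0 ratio slope over 7 to 12 s after thallium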
Diaphorase act = counter-screen for diaphorase-based assays: diaphorase activators and chemical reducers | Diaphorase/resazurin coupled assay, resorufin fluorescence, 16 min; hits give high values; 1 = vehicle wells, 0 = NADH-free wells | activation factor at 20 µM | 190,000 tested, 0.005% active;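 active = diaphorase activity raised at least twofold by the compound at 20 µM; inactive = activation factor below 2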
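Material: Clostridium kluyveri diaphorase, purified enzyme; Quantity: enzyme 0.07 U/mL final; Medium: HEPES pH 7.4 buffer with MgCl2 and Tween 20; Dosing: single compound dose of 20 µM, 1% DMSO final; Schedule: 16 min reaction at room temperature; Measured by: red resorufin fluorescence at 544/590 nm excitation/emission.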
Numbers stand for hits.

Screening O=S(=O)(c1ccc(Cl)cc1)N1CCN(Cc2ccc(O)c3ncccc23)CC1 returned Lmaj promast 98.1, Diaph inh CS inactive, KCC2 mod inactive, WT yeast gro inh inactive, ROMK mod inactive and Diaphorase act inactive.
Screening CCCNC(=O)Cn1nc(C(F)(F)F)c2c1CCCC2 returned Lmaj promast inactive, Diaph inh CS inactive, KCC2 mod inactive, WT yeast gro inh inactive and Diaphorase act inactive.
COC(=O)c1sc(S(=O)(=O)Nc2ccc(C)c(C)c2)c(C(=O)OC)c1C was read as Lmaj promast inactive, Diaph inh CS inactive, KCC2 mod inactive, WT yeast gro inh inactive, ROMK mod inactive and Diaphorase act inactive.
For O=C(CCc1nc2ccccc2s1)OCc1ccccc1F the results were Lmaj promast inactive, Diaph inh CS inactive, KCC2 mod inactive, WT yeast gro inh inactive and Diaphorase act inactive.
`CS(=O)(=O)Nc1ccc(C(=O)NCCSCc2c(F)cccc2Cl)cc1` gave Lmaj promast inactive, Diaph inh CS inactive, KCC2 mod inactive, WT yeast gro inh inactive, ROMK mod inactive and Diaphorase act inactive.
`c1ccc2c(c1)[nH]c1c(NCC3CCCO3)ncnc12` (stereo not drawn) gave Lmaj promast 86, Diaph inh CS inactive, KCC2 mod inactive, WT yeast gro inh inactive and Diaphorase act inactive.
`COC(=O)c1c(NC(=O)CN2CCCc3ccccc32)sc(C)c1C` gave Lmaj promast 89.3, Diaph inh CS inactive, KCC2 mod inactive, WT yeast gro inh inactive and Diaphorase act inactive.
For N#Cc1ccc(C(=O)Nc2nnc(-c3ccco3)o2)cc1 the results were Lmaj promast inactive, Diaph inh CS inactive, KCC2 mod inactive, WT yeast gro inh inactive, ROMK mod inactive and Diaphorase act inactive.
Screening O=C(COC(=O)C1=COCCO1)NC1CCCCCCC1 returned Lmaj promast inactive, Diaph inh CS inactive, KCC2 mod inactive, WT yeast gro inh inactive, ROMK mod inactive and Diaphorase act inactive.
`CCOc1nc(N2CCOCC2)nc(N2CCOCC2)n1` gave Lmaj promast inactive, Diaph inh CS inactive, KCC2 mod inactive, WT yeast gro inh inactive, ROMK mod inactive and Diaphorase act inactive.
Screening Cc1nn(-c2ccccc2Cl)c(Cl)c1/C=N/Nc1nc2ccccc2s1 returned Lmaj promast 59, Diaph inh CS inactive, KCC2 mod inactive, WT yeast gro inh inactive, ROMK mod inactive and Diaphorase act inactive.
For Cc1noc(C)c1COC(=O)Cc1ccc(Cl)c(Cl)c1 the results were Lmaj promast inactive, Diaph inh CS inactive, KCC2 mod inactive, WT yeast gro inh inactive, ROMK mod inactive and Diaphorase act inactive.
For Cc1nc2cc(-c3sccc3-n3cccc3)nn2c(C)c1C the results were Lmaj promast inactive, Diaph inh CS inactive, KCC2 mod inactive, WT yeast gro inh inactive and Diaphorase act inactive.
`O=C(NCc1ccco1)c1cccc(NC(=O)c2ccco2)c1` gave Lmaj promast 79, Diaph inh CS inactive, WT yeast gro inh inactive, ROMK mod inactive and Diaphorase act inactive.
`CNc1ccc(Br)cc(C(=O)/C=C/c2ccc(OC)cc2OC)c1=O` gave Lmaj promast inactive, Diaph inh CS inactive, KCC2 mod inactive, WT yeast gro inh inactive, ROMK mod inactive and Diaphorase act inactive.
Screening Cc1cc(C)c(C(=O)N2CCCC(CNC(=O)C3(c4ccc(Cl)cc4)CC3)C2)c(=O)[nH]1 (stereo not drawn) returned Lmaj promast inactive, Diaph inh CS inactive, KCC2 mod inactive, WT yeast gro inh inactive, ROMK mod inactive and Diaphorase act inactive.
Screening CCN(CC)c1ccc(NC(=O)CSc2nc3ccccc3c(=O)n2-c2cc(S(=O)(=O)N(C)C)ccc2C)cc1 returned Lmaj promast 99, Diaph inh CS inactive, KCC2 mod inactive, WT yeast gro inh inactive, ROMK mod inactive and Diaphorase act inactive.
COc1ccc(C(=O)C[n+]2cn(C(F)F)c3ccccc32)c(F)c1 was read as Lmaj promast inactive, Diaph inh CS inactive, KCC2 mod inactive, WT yeast gro inh 70, ROMK mod inactive and Diaphorase act inactive.
O=C(COc1ncnc2sccc12)NC1CCS(=O)(=O)C1 (stereo not drawn) was read as KCC2 mod inactive.
O=C(CNc1ccccc1)N/N=C/c1ccc([N+](=O)[O-])o1 was read as Lmaj promast 100.0, Diaph inh CS inactive, WT yeast gro inh inactive and Diaphorase act inactive.
O=C1c2cccc3cccc(c23)C(=O)N1OS(=O)(=O)c1ccc(Cl)cc1 was read as Lmaj promast inactive, Diaph inh CS inactive, KCC2 mod inactive, WT yeast gro inh inactive, ROMK mod inactive and Diaphorase act inactive.
`COc1cccc2[nH]c3c(N4CCCCC4)ncnc3c12` gave Lmaj promast 96.4, Diaph inh CS inactive, WT yeast gro inh inactive, ROMK mod inactive and Diaphorase act inactive.
CCN(CC)S(=O)(=O)c1cccc(NC(=O)Nc2cccc(C(F)(F)F)c2)c1 was read as Lmaj promast 100, Diaph inh CS inactive, KCC2 mod inactive, WT yeast gro inh inactive, ROMK mod inactive and Diaphorase act inactive.
Screening CCN1CCN(CC(=O)N2CCCC(C(=O)c3ccc(Oc4ccccc4)cc3)C2)CC1 (stereo not drawn) returned Lmaj promast inactive, Diaph inh CS inactive, KCC2 mod inactive, WT yeast gro inh inactive, ROMK mod inactive and Diaphorase act inactive.
Screening O=C(CN1CCOCC1)Nc1ccccc1Sc1ccc(Cl)cc1 returned Lmaj promast inactive, Diaph inh CS inactive, KCC2 mod inactive, WT yeast gro inh inactive, ROMK mod inactive and Diaphorase act inactive.
COc1cc(CNCc2cccnc2)ccc1OCC(=O)NC1CCCCC1 was read as Lmaj promast 86, Diaph inh CS inactive, KCC2 mod inactive, WT yeast gro inh inactive, ROMK mod inactive and Diaphorase act inactive.
Screening Cc1ccc(N/N=C/c2cccnc2)cc1 returned Lmaj promast 76, Diaph inh CS inactive, KCC2 mod inactive, WT yeast gro inh inactive, ROMK mod inactive and Diaphorase act inactive.
Screening O=[N+]([O-])c1cccc(-c2ccc(/C=N/NC(=S)Nc3ccccc3)o2)c1 returned Lmaj promast 59, Diaph inh CS inactive, KCC2 mod inactive, WT yeast gro inh inactive, ROMK mod inactive and Diaphorase act inactive.
`CC(=O)c1cc2c(cc1NS(=O)(=O)c1ccc3c(c1)OCCO3)OCO2` gave Lmaj promast inactive, Diaph inh CS inactive, KCC2 mod inactive, WT yeast gro inh inactive and Diaphorase act inactive.
